{"data": "Measurements pooled from the literature", "note": "Compare with care: the assays were run in different laboratories."}
{"SMILES": "CC(C)c1cc(C(=O)NCCN)c2cnn(C(C)C)c2n1", "test": "metabolic stability", "test system": "mouse, liver microsomes", "quantity": "scaled CLint", "value": "< 2.28 L/h/kg"}
{"SMILES": "O=c1c2c([nH]c3ccc(F)c(Oc4ccc(OC(F)(F)F)cc4)c13)CCCC2", "test": "metabolic stability", "test system": "mouse, liver microsomes", "setting": "1 µM, pH 7.4", "quantity": "microsomal CLint", "value": "49 µL/min/mg"}
{"SMILES": "Cc1cc(S(=O)(=O)NC2CC(N3CCN(CC4CCN(c5ccc(NC6CCC(=O)NC6=O)cc5C)CC4)CC3)C2)ccc1Nc1ncc(C(F)(F)F)c(N2CCC[C@](C)(O)C2)n1 (some centres unmarked)", "test system": "rat, plasma", "setting": "intravenous, 2 mg/kg", "quantity": "Vd", "value": "9 L/kg"}
{"SMILES": "CCCN(CCC)CCOc1ccc2c(=O)c3c([nH]c2c1)CCCC3", "test": "metabolic stability", "test system": "mouse, liver microsomes", "setting": "1 µM, pH 7.4", "quantity": "microsomal CLint", "value": "51.9 µL/min/mg"}
{"SMILES": "O=C1NC(CF)(CF)C(=O)N1c1ccc(F)c(C(F)(F)F)c1", "test": "metabolic stability", "test system": "mouse, liver microsomes", "quantity": "microsomal CLint", "value": "< 7 µL/min/mg"}
{"SMILES": "CN(C)CCOc1ccc2c(=O)c3c([nH]c2c1)CCCC3", "test": "metabolic stability", "test system": "mouse, liver microsomes", "setting": "1 µM, pH 7.4", "quantity": "microsomal CLint", "value": "40.4 µL/min/mg"}
{"SMILES": "CNS(=O)(=O)c1ccc(Nc2ncc(C(F)(F)F)c(N3CCC(C)(O)CC3)n2)c(C)c1", "test system": "rat, plasma", "setting": "intravenous, 2 mg/kg", "quantity": "Vd", "value": "3 L/kg"}
{"SMILES": "CC1(C)NC(=O)N(c2ccc(F)c(S(C)(=O)=O)c2)C1=O", "test": "metabolic stability", "test system": "mouse, liver microsomes", "quantity": "microsomal CLint", "value": "< 7 µL/min/mg"}
{"SMILES": "CC(C)n1ncc2c(C(=O)NCC(C)(C)N(C)C)cc(C3CC3)nc21", "test": "metabolic stability", "test system": "mouse, liver microsomes", "quantity": "scaled CLint", "value": "7.22 L/h/kg"}
{"SMILES": "CCCCN(CCCC)CCCOc1ccc2c(=O)c3c([nH]c2c1)CCCC3", "test": "metabolic stability", "test system": "mouse, liver microsomes", "setting": "1 µM, pH 7.4", "quantity": "microsomal CLint", "value": "36.2 µL/min/mg"}
{"SMILES": "CC(C)n1ncc2c(C(=O)NCC3(C)CNC3)cc(C3CC3)nc21", "test": "metabolic stability", "test system": "mouse, liver microsomes", "quantity": "scaled CLint", "value": "< 2.28 L/h/kg"}
{"SMILES": "Cc1cc(S(=O)(=O)N[C@]2(C)C[C@H](N3CCN(CC4CCN(c5ccc6c(c5F)n(C)c(=O)n6C5CCC(=O)NC5=O)CC4)CC3)C2)ccc1Nc1ncc(C(F)(F)F)c(N2CCC[C@](C)(O)C2)n1 (some centres unmarked)", "test system": "rat, plasma", "setting": "intravenous, 2 mg/kg", "quantity": "Vd", "value": "42 L/kg"}
{"SMILES": "CC(C)n1ncc2c(C(=O)NCC3(F)CNC3)cc(C3CC3)nc21", "test": "metabolic stability", "test system": "mouse, liver microsomes", "quantity": "scaled CLint", "value": "4.69 L/h/kg"}
{"SMILES": "C[C@H]1Oc2cc(cnc2N)-c2c(nn(C)c2C#N)CN(C)C(=O)c2ccc(F)cc21", "test system": "male Sprague-Dawley rat, plasma", "setting": "oral, 10 mg/kg, single dose", "quantity": "Vd/F", "value": "37 L/kg"}
